# How the values were obtained:
# [1] = molecular target: Amyloid-beta precursor protein (Homo sapiens, UniProt P05067); test: Binding affinity to amyloid beta (1 to 42) (unknown origin) aggregates assessed as apparent dissociation constant after 30 mins by fluorescence spectroscopic analysis; conditions: read-out: Kd(app)
# How it was run: (§1)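 Tau: human 441-aa tau expressed in E. coli, aggregated at 1 mg/mL in MES buffer pH 6.8 with 0.1 mg/mL heparin, 37 °C for 3 days with shaking. Abeta1-42 aggregated at 0.25 mg/mL in PBS pH 7.4, 37 °C for 42 h with shaking. Aggregates at final 10 µg/mL were incubated with ligand (final 0.02–10 µM) for 30 min at room temperature. Apparent Kd was taken from fluorescence saturation curves at ex 440 nm, em 510 nm (tau) or em 480 nm (Abeta). Mean ± SEM of six independent experiments.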
# [2] = molecular target: Microtubule-associated protein tau (Homo sapiens, UniProt P10636); test: Binding affinity to recombinant human tau (441 amino acid residues) aggregates expressed in Escherichia coli assessed as apparent dissociation constant after 30 mins by fluorescence spectroscopic analysis; conditions: read-out: Kd(app); how it was run: as §1
# Chain of Microtubule-associated protein tau (P10636 whole entry): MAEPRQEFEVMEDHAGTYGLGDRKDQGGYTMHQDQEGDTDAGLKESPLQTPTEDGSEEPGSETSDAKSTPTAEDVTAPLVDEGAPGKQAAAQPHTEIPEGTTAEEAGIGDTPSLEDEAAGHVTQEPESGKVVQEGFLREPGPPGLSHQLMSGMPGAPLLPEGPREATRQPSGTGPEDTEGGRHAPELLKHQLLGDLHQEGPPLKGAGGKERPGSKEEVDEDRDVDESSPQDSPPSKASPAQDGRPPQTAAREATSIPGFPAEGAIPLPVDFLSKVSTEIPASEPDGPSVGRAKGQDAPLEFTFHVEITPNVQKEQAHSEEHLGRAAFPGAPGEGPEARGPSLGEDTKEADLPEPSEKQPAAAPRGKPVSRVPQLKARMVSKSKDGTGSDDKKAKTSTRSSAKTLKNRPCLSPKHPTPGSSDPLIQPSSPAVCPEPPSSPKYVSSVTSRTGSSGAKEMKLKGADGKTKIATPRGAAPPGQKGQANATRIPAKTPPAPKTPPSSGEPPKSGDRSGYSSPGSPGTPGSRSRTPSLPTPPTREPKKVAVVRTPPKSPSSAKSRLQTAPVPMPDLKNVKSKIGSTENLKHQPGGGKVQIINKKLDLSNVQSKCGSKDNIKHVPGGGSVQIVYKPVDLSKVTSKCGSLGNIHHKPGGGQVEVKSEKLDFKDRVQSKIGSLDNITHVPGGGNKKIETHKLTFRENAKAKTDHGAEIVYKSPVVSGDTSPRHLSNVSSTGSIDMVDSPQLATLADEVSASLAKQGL
# Homo sapiens = species on record: Homo sapiens; test: Selectivity ratio of Kd(app) for amyloid beta (1 to 42) (unknown origin) aggregates to Kd(app) for recombinant human tau (441 amino acid residues) aggregates
# How it was run: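 Human 441-aa tau, expressed in E. coli, was aggregated at 1 mg/mL (MES pH 6.8, 0.1 mg/mL heparin, 37 °C, 3 days, shaking). Aβ1–42 was aggregated at 0.25 mg/mL (PBS pH 7.4, 37 °C, 42 h). Aggregates were incubated 30 min at room temperature with ligand, and fluorescence read at ex 440 nm, em 510 nm (tau) or 480 nm (Aβ). Apparent Kd came from saturation curves over six independent experiments, and the ratio is Kd(Aβ)/Kd(tau).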
# Brain [3] = test: Biodistribution in ddY mouse brain at 13.2 to 20.6 kBq, iv measured at 10 mins by gamma counting analysis; type: ADME, organism-based; conditions: in vivo
# How it was run: (§2)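 Male ddY mice, 5 weeks old, received the 125I-labelled tracer (13.2–20.6 kBq) intravenously in the tail vein, in 100 µL saline containing ethanol. Animals were sacrificed at 2, 10, 30 and 60 min. Tissue radioactivity is expressed as %ID/g, mean (SD) of 5 animals.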
# Spleen [4] = test: Biodistribution in ddY mouse spleen at 13.2 to 20.6 kBq, iv measured at 60 mins by gamma counting analysis; type: ADME, organism-based; conditions: in vivo, 1 h; how it was run: as §2
# Stomach [5] = test: Biodistribution in ddY mouse stomach at 13.2 to 20.6 kBq, iv measured per organ at 2 mins by gamma counting analysis; type: ADME, organism-based; conditions: in vivo
# How it was run: (§3)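 Male ddY mice, 5 weeks old, were injected in the tail vein with the 125I tracer (13.2–20.6 kBq) in 100 µL saline containing ethanol. Sacrifice at 2, 10, 30 and 60 min. Stomach radioactivity is expressed as %ID per whole organ, mean (SD) of 5 animals.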
# Blood [6] = test: Biodistribution in ddY mouse blood at 13.2 to 20.6 kBq, iv measured at 60 mins by gamma counting analysis; type: ADME, organism-based; conditions: in vivo, 1 h; how it was run: as §2
# Liver [7] = test: Biodistribution in ddY mouse liver at 13.2 to 20.6 kBq, iv measured at 60 mins by gamma counting analysis; type: ADME, organism-based; conditions: in vivo, 1 h; how it was run: as §2
# Stomach [8] = test: Biodistribution in ddY mouse stomach at 13.2 to 20.6 kBq, iv measured per organ at 30 mins by gamma counting analysis; type: ADME, organism-based; conditions: in vivo, 0.5 h; how it was run: as §3
# Liver [9] = test: Biodistribution in ddY mouse liver at 13.2 to 20.6 kBq, iv measured at 2 mins by gamma counting analysis; type: ADME, organism-based; conditions: in vivo; how it was run: as §2
# Brain [10] = test: Biodistribution in ddY mouse brain at 13.2 to 20.6 kBq, iv measured at 2 mins by gamma counting analysis; type: ADME, organism-based; conditions: in vivo; how it was run: as §2
# Brain [11] = test: Ratio of drug level in ddY mouse brain at 13.2 to 20.6 kBq, iv measured at 2 mins to drug level in ddY mouse brain at 13.2 to 20.6 kBq, iv measured at 60 mins; type: ADME, organism-based; conditions: in vivo
# How it was run: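 Tail-vein injection of the 125I tracer (13.2–20.6 kBq, saline with ethanol) into male 5-week-old ddY mice. The ratio is brain uptake (%ID/g) at 2 min divided by brain uptake at 60 min, from groups of 5 animals.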
# Spleen [12] = test: Biodistribution in ddY mouse spleen at 13.2 to 20.6 kBq, iv measured at 30 mins by gamma counting analysis; type: ADME, organism-based; conditions: in vivo, 0.5 h; how it was run: as §2
# Brain [13] = test: Biodistribution in ddY mouse brain at 13.2 to 20.6 kBq, iv measured at 30 mins by gamma counting analysis; type: ADME, organism-based; conditions: in vivo, 0.5 h; how it was run: as §2
# Kidney [14] = test: Biodistribution in ddY mouse kidney at 13.2 to 20.6 kBq, iv measured at 60 mins by gamma counting analysis; type: ADME, organism-based; conditions: in vivo, 1 h; how it was run: as §2
# Blood [15] = test: Biodistribution in ddY mouse blood at 13.2 to 20.6 kBq, iv measured at 2 mins by gamma counting analysis; type: ADME, organism-based; conditions: in vivo; how it was run: as §2
# Lung [16] = test: Biodistribution in ddY mouse lung at 13.2 to 20.6 kBq, iv measured at 2 mins by gamma counting analysis; type: ADME, organism-based; conditions: in vivo; how it was run: as §2
# Heart [17] = test: Biodistribution in ddY mouse heart at 13.2 to 20.6 kBq, iv measured at 10 mins by gamma counting analysis; type: ADME, organism-based; conditions: in vivo; how it was run: as §2
# Blood [18] = test: Biodistribution in ddY mouse blood at 13.2 to 20.6 kBq, iv measured at 10 mins by gamma counting analysis; type: ADME, organism-based; conditions: in vivo; how it was run: as §2
# Stomach [19] = test: Biodistribution in ddY mouse stomach at 13.2 to 20.6 kBq, iv measured per organ at 60 mins by gamma counting analysis; type: ADME, organism-based; conditions: in vivo, 1 h; how it was run: as §3
# Intestine [20] = test: Biodistribution in ddY mouse intestine at 13.2 to 20.6 kBq, iv measured at 10 mins by gamma counting analysis; type: ADME, organism-based; conditions: in vivo; how it was run: as §2
# Pancreas [21] = test: Biodistribution in ddY mouse pancreas at 13.2 to 20.6 kBq, iv measured at 10 mins by gamma counting analysis; type: ADME, organism-based; conditions: in vivo; how it was run: as §2
# Heart [22] = test: Biodistribution in ddY mouse heart at 13.2 to 20.6 kBq, iv measured at 2 mins by gamma counting analysis; type: ADME, organism-based; conditions: in vivo; how it was run: as §2
# Intestine [23] = test: Biodistribution in ddY mouse intestine at 13.2 to 20.6 kBq, iv measured at 60 mins by gamma counting analysis; type: ADME, organism-based; conditions: in vivo, 1 h; how it was run: as §2
# Intestine [24] = test: Biodistribution in ddY mouse intestine at 13.2 to 20.6 kBq, iv measured at 30 mins by gamma counting analysis; type: ADME, organism-based; conditions: in vivo, 0.5 h; how it was run: as §2
# Lung [25] = test: Biodistribution in ddY mouse lung at 13.2 to 20.6 kBq, iv measured at 10 mins by gamma counting analysis; type: ADME, organism-based; conditions: in vivo; how it was run: as §2
# Heart [26] = test: Biodistribution in ddY mouse heart at 13.2 to 20.6 kBq, iv measured at 60 mins by gamma counting analysis; type: ADME, organism-based; conditions: in vivo, 1 h; how it was run: as §2
# Heart [27] = test: Biodistribution in ddY mouse heart at 13.2 to 20.6 kBq, iv measured at 30 mins by gamma counting analysis; type: ADME, organism-based; conditions: in vivo, 0.5 h; how it was run: as §2
# Intestine [28] = test: Biodistribution in ddY mouse intestine at 13.2 to 20.6 kBq, iv measured at 2 mins by gamma counting analysis; type: ADME, organism-based; conditions: in vivo; how it was run: as §2
# Blood [29] = test: Biodistribution in ddY mouse blood at 13.2 to 20.6 kBq, iv measured at 30 mins by gamma counting analysis; type: ADME, organism-based; conditions: in vivo, 0.5 h; how it was run: as §2
# [30] = 1-Octanol-PBS buffer partition coefficient, log P of the compound at 0.37 MBq after 2 mins by gamma counting analysis; type: physicochemical
# Spleen [31] = test: Biodistribution in ddY mouse spleen at 13.2 to 20.6 kBq, iv measured at 10 mins by gamma counting analysis; type: ADME, organism-based; conditions: in vivo; how it was run: as §2
# Liver [32] = test: Biodistribution in ddY mouse liver at 13.2 to 20.6 kBq, iv measured at 10 mins by gamma counting analysis; type: ADME, organism-based; conditions: in vivo; how it was run: as §2
# Brain [33] = test: Biodistribution in ddY mouse brain at 13.2 to 20.6 kBq, iv measured at 60 mins by gamma counting analysis; type: ADME, organism-based; conditions: in vivo, 1 h; how it was run: as §2
# Kidney [34] = test: Biodistribution in ddY mouse kidney at 13.2 to 20.6 kBq, iv measured at 10 mins by gamma counting analysis; type: ADME, organism-based; conditions: in vivo; how it was run: as §2
# Pancreas [35] = test: Biodistribution in ddY mouse pancreas at 13.2 to 20.6 kBq, iv measured at 30 mins by gamma counting analysis; type: ADME, organism-based; conditions: in vivo, 0.5 h; how it was run: as §2
# Lung [36] = test: Biodistribution in ddY mouse lung at 13.2 to 20.6 kBq, iv measured at 60 mins by gamma counting analysis; type: ADME, organism-based; conditions: in vivo, 1 h; how it was run: as §2
# Pancreas [37] = test: Biodistribution in ddY mouse pancreas at 13.2 to 20.6 kBq, iv measured at 2 mins by gamma counting analysis; type: ADME, organism-based; conditions: in vivo; how it was run: as §2
# Kidney [38] = test: Biodistribution in ddY mouse kidney at 13.2 to 20.6 kBq, iv measured at 2 mins by gamma counting analysis; type: ADME, organism-based; conditions: in vivo; how it was run: as §2
# Pancreas [39] = test: Biodistribution in ddY mouse pancreas at 13.2 to 20.6 kBq, iv measured at 60 mins by gamma counting analysis; type: ADME, organism-based; conditions: in vivo, 1 h; how it was run: as §2
# Lung [40] = test: Biodistribution in ddY mouse lung at 13.2 to 20.6 kBq, iv measured at 30 mins by gamma counting analysis; type: ADME, organism-based; conditions: in vivo, 0.5 h; how it was run: as §2
# Kidney [41] = test: Biodistribution in ddY mouse kidney at 13.2 to 20.6 kBq, iv measured at 30 mins by gamma counting analysis; type: ADME, organism-based; conditions: in vivo, 0.5 h; how it was run: as §2
# Spleen [42] = test: Biodistribution in ddY mouse spleen at 13.2 to 20.6 kBq, iv measured at 2 mins by gamma counting analysis; type: ADME, organism-based; conditions: in vivo; how it was run: as §2
# Stomach [43] = test: Biodistribution in ddY mouse stomach at 13.2 to 20.6 kBq, iv measured per organ at 10 mins by gamma counting analysis; type: ADME, organism-based; conditions: in vivo; how it was run: as §3
# Liver [44] = test: Biodistribution in ddY mouse liver at 13.2 to 20.6 kBq, iv measured at 30 mins by gamma counting analysis; type: ADME, organism-based; conditions: in vivo, 0.5 h; how it was run: as §2
# Chain of Amyloid-beta precursor protein (P05067 whole entry): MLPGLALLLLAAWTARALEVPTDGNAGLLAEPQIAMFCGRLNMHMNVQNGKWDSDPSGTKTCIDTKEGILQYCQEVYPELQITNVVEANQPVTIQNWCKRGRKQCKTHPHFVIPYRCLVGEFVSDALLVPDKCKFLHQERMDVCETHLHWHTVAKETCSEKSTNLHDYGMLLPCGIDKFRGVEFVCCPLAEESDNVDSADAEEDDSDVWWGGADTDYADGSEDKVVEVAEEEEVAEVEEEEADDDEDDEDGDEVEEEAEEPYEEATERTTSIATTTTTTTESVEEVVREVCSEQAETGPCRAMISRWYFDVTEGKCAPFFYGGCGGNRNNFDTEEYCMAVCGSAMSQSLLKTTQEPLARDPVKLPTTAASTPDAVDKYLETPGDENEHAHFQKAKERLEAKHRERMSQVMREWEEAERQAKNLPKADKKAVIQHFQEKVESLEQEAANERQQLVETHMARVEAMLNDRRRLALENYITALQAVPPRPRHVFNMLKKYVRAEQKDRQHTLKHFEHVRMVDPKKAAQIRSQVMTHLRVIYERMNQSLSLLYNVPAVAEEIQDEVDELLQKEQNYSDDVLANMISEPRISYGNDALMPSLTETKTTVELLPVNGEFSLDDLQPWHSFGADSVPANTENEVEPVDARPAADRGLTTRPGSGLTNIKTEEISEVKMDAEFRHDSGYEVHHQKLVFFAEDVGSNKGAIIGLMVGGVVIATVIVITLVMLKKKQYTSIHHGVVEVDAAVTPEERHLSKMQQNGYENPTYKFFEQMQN
smiles,measurement,setting,value
Nc1ccc(/C=C/c2nc3ccc(I)cc3[nH]2)cc1,Kd,[1],900 nM
same,Kd,[2],2360 nM
same,Selectivity ratio,Homo sapiens,0.38
Nc1ccc(/C=C/c2nc3ccc([125I])cc3[nH]2)cc1,Drug uptake,Brain [3],1.4 % ID/g
same,Drug uptake,Spleen [4],2.46 % ID/g
same,Drug uptake,Stomach [5],1.7 %ID
same,Drug uptake,Blood [6],1.24 % ID/g
same,Drug uptake,Liver [7],15.6 % ID/g
same,Drug uptake,Stomach [8],3.6 %ID
same,Drug uptake,Liver [9],29.4 % ID/g
same,Drug uptake,Brain [10],3.2 % ID/g
same,Ratio,Brain [11],26.7
same,Drug uptake,Spleen [12],2.71 % ID/g
same,Drug uptake,Brain [13],0.26 % ID/g
same,Drug uptake,Kidney [14],3.25 % ID/g
same,Drug uptake,Blood [15],5.94 % ID/g
same,Drug uptake,Lung [16],9.09 % ID/g
same,Drug uptake,Heart [17],2.84 % ID/g
same,Drug uptake,Blood [18],2.72 % ID/g
same,Drug uptake,Stomach [19],4.37 %ID
same,Drug uptake,Intestine [20],13.7 % ID/g
same,Drug uptake,Pancreas [21],1.93 % ID/g
same,Drug uptake,Heart [22],8.31 % ID/g
same,Drug uptake,Intestine [23],27.4 % ID/g
same,Drug uptake,Intestine [24],22.1 % ID/g
same,Drug uptake,Lung [25],3.55 % ID/g
same,Drug uptake,Heart [26],1.13 % ID/g
same,Drug uptake,Heart [27],1.48 % ID/g
same,Drug uptake,Intestine [28],4.09 % ID/g
same,Drug uptake,Blood [29],1.57 % ID/g
same,logP at 2 min,[30],1.88
same,Drug uptake,Spleen [31],4.87 % ID/g
same,Drug uptake,Liver [32],29.9 % ID/g
same,Drug uptake,Brain [33],0.12 % ID/g
same,Drug uptake,Kidney [34],5.04 % ID/g
same,Drug uptake,Pancreas [35],0.69 % ID/g
same,Drug uptake,Lung [36],1.44 % ID/g
same,Drug uptake,Pancreas [37],4.99 % ID/g
same,Drug uptake,Kidney [38],10.6 % ID/g
same,Drug uptake,Pancreas [39],1.43 % ID/g
same,Drug uptake,Lung [40],1.62 % ID/g
same,Drug uptake,Kidney [41],2.54 % ID/g
same,Drug uptake,Spleen [42],5.5 % ID/g
same,Drug uptake,Stomach [43],4.13 %ID
same,Drug uptake,Liver [44],19.3 % ID/g
